Entries after “also recorded” stand apart in the source; their conditions may differ. Like-named read-outs stand apart in the source and are kept apart here.
Legend:
p53 = assay: Gene expression by real time PCR in HepG2; assay type: cell-based; conditions: Homo sapiens, HepG2, 8 h, read-out: p53 expression, fold induction from untreated cells
Outline: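 HepG2 cells treated with test compound; p53 transcript measured within a panel that also covered cdk1, caspase 3, topoII and txnrd1, and expressed relative to untreated cells. Values given as mean ± SEM of two independent experiments, with significance set at p < 0.05 versus untreated cells.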

[1] = system: topoisomerase II (Topo II); assay: Topo II concentration in HepG2 cells, sandwich ELISA; assay type: cell-based; conditions: HepG2, IC50 concentrations, 8 hours, ELISA (Fig. 5A)
Outline: (§1)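 HepG2 cells were treated with test compound, with doxorubicin as reference. Cellular p38 MAPK and Topo II protein concentrations were then measured with commercial sandwich ELISA kits. Each compound had three wells, and the experiment was run twice. Values are mean ± SEM, with significance tested against untreated cells.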

[2] = Cytotoxicity in normal cells; assay type: cell-based, human; conditions: human, WI-38 normal fibroblasts
Outline: (§2)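 Normal human WI-38 fibroblasts were exposed to a concentration series of test compound, with doxorubicin as positive control and three wells per concentration. IC50 came from dose–response curves averaged over two parallel experiments and is given as mean ± SEM versus untreated cells. Selectivity index = WI-38 IC50 / median GI50 from the NCI cancer panel.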

HL-60 (TB) = assay: cells; conditions: Homo sapiens; for GI50: HL-60
HCC-2998 [3] = assay: NCI five-dose screen, colon cancer; assay type: cell-based; conditions: Homo sapiens; for GI50: HCC 2998; for CC50: HCC 2998, read-out: LC50
Outline: (§3)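 This was the NCI five-dose screen on the 60-cell-line human cancer panel, covering nine tumour types. It was given to compounds that met the single-dose criteria. GI50 is the concentration giving 50% growth inhibition, TGI the concentration giving 100% growth inhibition, and LC50 the concentration giving 50% lethality. MG-MID is the mean over all cell lines tested.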

HT29 [4] = assay: NCI five-dose screen, colon cancer; assay type: cell-based; conditions: Homo sapiens, HT-29
Outline: as §3

COLO 205 = assay: NCI five-dose screen, colon cancer; assay type: cell-based; conditions: Homo sapiens; for GI50: COLO 205; for CC50: COLO 205, read-out: LC50
Outline: as §3

RPMI-8226 = assay: NCI five-dose screen, leukemia; assay type: cell-based; conditions: Homo sapiens; for GI50: RPMI-8226
Outline: as §3

HCT-116 [5] = assay: NCI single dose; assay type: cell-based; conditions: Homo sapiens, HCT-116, read-out: percent growth inhibition
Outline: (§4)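 This was the NCI primary screen: test compound at one concentration of 10 μM against the 60-cell-line human cancer panel, covering leukemia, NSCLC, melanoma, colon, CNS, ovarian, renal, prostate and breast lines. The read-out was percent growth inhibition for each cell line. Compounds meeting the threshold went on to the five-dose screen.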

[6] = system: topoisomerase II (topoII); assay: Gene expression by real time PCR in HepG2; assay type: cell-based; conditions: HepG2, approximate value in text
HCT-15 [7] = assay: NCI single dose; assay type: cell-based; conditions: Homo sapiens, HCT-15, read-out: percent growth inhibition
Outline: as §4

HCC-2998 [8] = assay: NCI single dose; assay type: cell-based; conditions: Homo sapiens, HCC 2998, read-out: percent growth inhibition
Outline: as §4

SR [9] = assay: NCI single dose; assay type: cell-based; conditions: Homo sapiens, read-out: percent growth inhibition
Outline: as §4

60 cancer cell lines = assay: NCI single dose; assay type: cell-based, human; conditions: for GI% values, range over cell lines: 10 μM, range over the leukemia and colon cancer cell lines of Table 2; for inhibition at 10 µM: Homo sapiens, read-out: Mean percent growth inhibition (MPGI)
Outline: as §4

CCRF-CEM [10] = assay: NCI five-dose screen, leukemia; assay type: cell-based; conditions: Homo sapiens
Outline: as §3

K-562 [11] = assay: NCI single dose; assay type: cell-based; conditions: Homo sapiens, K562, read-out: percent growth inhibition
Outline: as §4

HCT-116 [12] = assay: NCI five-dose screen, colon cancer; assay type: cell-based; conditions: Homo sapiens; for GI50: HCT-116
Outline: as §3

MOLT-4 [13] = assay: NCI single dose; assay type: cell-based; conditions: Homo sapiens, MOLT-4, read-out: percent growth inhibition
Outline: as §4

KM12 [14] = assay: NCI single dose; assay type: cell-based; conditions: Homo sapiens, KM12, read-out: percent growth inhibition
Outline: as §4

MOLT-4 [15] = assay: NCI five-dose screen, leukemia; assay type: cell-based; conditions: Homo sapiens
Outline: as §3

[16] = system: p38 mitogen-activated protein kinase (MAPK); assay: MAPK concentration in HepG2 cells, sandwich ELISA; assay type: cell-based; conditions: HepG2, IC50 concentrations, 8 hours, ELISA (Fig. 5C)
Outline: as §1

[17] = system: cyclin-dependent kinase 1 (cdk1); assay: Gene expression by real time PCR in HepG2; assay type: cell-based; conditions: HepG2, approximate value in text
SR [18] = assay: NCI five-dose screen, leukemia; assay type: cell-based; conditions: Homo sapiens
Outline: as §3

CCRF-CEM [19] = assay: NCI single dose; assay type: cell-based; conditions: Homo sapiens, read-out: percent growth inhibition
Outline: as §4

SW-620 [20] = assay: NCI single dose; assay type: cell-based; conditions: Homo sapiens, SW-620, read-out: percent growth inhibition
Outline: as §4

HCT-15 [21] = assay: NCI five-dose screen, colon cancer; assay type: cell-based; conditions: Homo sapiens; for GI50: HCT-15
Outline: as §3

panel of 60 cell lines = assay: NCI five-dose screen, whole panel; assay type: cell-based; conditions: Homo sapiens; for CC50: read-out: Median LC50 (MG-MID)
Outline: as §3

cleaved caspase-3 = assay: Active cleaved caspase 3 activity in HepG2 cells; assay type: cell-based; conditions: for effect on activity of cleaved active caspase 3: HepG2 (Fig. 5B)
KM12 [22] = assay: NCI five-dose screen, colon cancer; assay type: cell-based; conditions: Homo sapiens; for GI50: KM12
Outline: as §3

[23] = system: human normal fibroblasts (WI-38); assay: Cytotoxicity in normal cells; assay type: cell-based; conditions: SI = WI-38 IC50/median GI50
Outline: as §2

HT29 [24] = assay: NCI single dose; assay type: cell-based; conditions: Homo sapiens, HT-29, read-out: percent growth inhibition
Outline: as §4

K-562 [25] = assay: NCI five-dose screen, leukemia; assay type: cell-based; conditions: Homo sapiens, K562
Outline: as §3

SW-620 [26] = assay: NCI five-dose screen, colon cancer; assay type: cell-based; conditions: Homo sapiens; for GI50: SW-620
Outline: as §3

COc1cccc2c1C(=O)c1c(O)c3c(c(O)c1C2=O)C[C@@](O)(C(=O)CO)C[C@@H]3O[C@H]1C[C@H](N)[C@H](O)[C@H](C)O1 [Dox, Doxorubicin, reference compound]
fold induction at 0.1 µM (p53): 3.14 ± 0.81 | effect on concentration of Topo II protein [1]: significantly downregulate | IC50 at 48 h [2]: 2900 ± 800 nM

COc1cc(-c2ccc(-c3ccc(C(=N)N)nc3)s2)cc(OC)c1OC.Cl [Compound 4c, 5-[5-(3,4,5-Trimethoxyphenyl)thiophen-2-yl]picolinamidine hydrochloride salt]
GI50 (HL-60 (TB)): 1870 nM | CC50 (HL-60 (TB); HL-60, read-out: LC50): 9440 nM | fold induction at 0.1 µM (p53): 1.18 ± 0.1 | GI50 (HCC-2998 [3]): 2000 nM | CC50 (HCC-2998 [3]): 7610 nM | GI50 (HT29 [4]): 1370 nM | GI50 (COLO 205): 1600 nM | CC50 (COLO 205): 6660 nM | GI50 (RPMI-8226): 1670 nM | CC50 (RPMI-8226; RPMI-8226, read-out: LC50): 9400 nM | inhibition at 10 µM (HCT-116 [5]): 99% | magnitude of downregulation of topoII expression [6]: ~70% | inhibition at 10 µM (HCT-15 [7]): 78.6% | inhibition at 10 µM (HCC-2998 [8]): 87.9% | inhibition at 10 µM (SR [9]): 93.7% | effect on concentration of Topo II protein [1]: significant reduction; also recorded: significantly downregulate | GI% values, range over cell lines (60 cancer cell lines): 50.93 to 99.05% | inhibition at 10 µM (60 cancer cell lines): 52.6% | GI50 (CCRF-CEM [10]): 2490 nM | inhibition at 10 µM (K-562 [11]): 94.4% | GI50 (HCT-116 [12]): 1470 nM | CC50 (HCT-116 [12]; HCT-116, read-out: LC50): 5600 nM | inhibition at 10 µM (MOLT-4 [13]): 76.2% | inhibition at 10 µM (KM12 [14]): 50.9% | GI50 (MOLT-4 [15]): 2530 nM | effect on concentration of MAPK protein [16]: significant reduction | magnitude of downregulation of cdk1 expression [17]: ~70% | GI50 (SR [18]): 2480 nM | inhibition at 10 µM (CCRF-CEM [19]): 89.1% | inhibition at 10 µM (SW-620 [20]): 70.8% | GI50 (HCT-15 [21]): 2180 nM | GI50 (panel of 60 cell lines; read-out: GI50, range over cell lines): 1370 to 2780 nM | GI50 (panel of 60 cell lines; read-out: Median GI50 (MG-MID)): 2390 nM | CC50 (panel of 60 cell lines): 19500 nM | effect on activity of cleaved active caspase 3 (cleaved caspase-3): devoid of any effect | increase in cleaved caspase 3 enzyme activity (cleaved caspase-3; HepG2, did not achieve statistical significance (Fig. 5B)): ~60% | GI50 (KM12 [22]): 2780 nM | selectivity index (SI) [23]: 21.5 | IC50 at 48 h [2]: 51300 ± 9000 nM | inhibition at 10 µM (HT29 [24]): 85.8% | GI50 (K-562 [25]): 1390 nM | GI50 (SW-620 [26]): 2090 nM

COc1ccc(-c2ccc(-c3ccc(C(=N)N)nc3)s2)cc1Cl.Cl [Compound 4b, 5-[5-(3-Chloro-4-methoxyphenyl)thiophen-2-yl]picolinamidine hydrochloride salt]
GI50 (HL-60 (TB)): 1660 nM | fold induction at 0.1 µM (p53): 1.03 ± 0.08 | GI50 (HCC-2998 [3]): 1860 nM | GI50 (HT29 [4]): 1350 nM | GI50 (COLO 205): 1940 nM | GI50 (RPMI-8226): 2250 nM | magnitude of downregulation of topoII expression [6]: ~50% | effect on concentration of Topo II protein [1]: significant reduction; also recorded: significantly downregulate | GI% values, range over cell lines (60 cancer cell lines): −7.17 to −86.03% | inhibition at 10 µM (60 cancer cell lines): -19.9% | GI50 (CCRF-CEM [10]): 1180 nM | GI50 (HCT-116 [12]): 1820 nM | GI50 (MOLT-4 [15]): 1720 nM | effect on concentration of MAPK protein [16]: significant reduction | magnitude of downregulation of cdk1 expression [17]: ~50% | GI50 (SR [18]): 580 nM | GI50 (HCT-15 [21]): 1570 nM | GI50 (panel of 60 cell lines; read-out: Median GI50 (MG-MID)): 1730 nM | CC50 (panel of 60 cell lines): 8310 nM | effect on activity of cleaved active caspase 3 (cleaved caspase-3): devoid of any effect | GI50 (KM12 [22]): 1810 nM | selectivity index (SI) [23]: 13.7 | IC50 at 48 h [2]: 23700 ± 2500 nM | inhibition at 10 µM (HT29 [24]): 97.5% | GI50 (K-562 [25]): 900 nM | GI50 (SW-620 [26]): 1790 nM

COc1ccc(-c2ccc(-c3ccc(C(=N)N)nc3)s2)cc1.Cl [Compound 4a, 5-[5-(4-Methoxyphenyl)thiophen-2-yl]picolinamidine hydrochloride salt]
GI50 (HL-60 (TB)): 1780 nM | fold induction at 0.1 µM (p53): 1.19 ± 0.43 | GI50 (HCC-2998 [3]): 1820 nM | CC50 (HCC-2998 [3]): 6380 nM | GI50 (HT29 [4]): 880 nM | GI50 (COLO 205): 1890 nM | CC50 (COLO 205): 8130 nM | GI50 (RPMI-8226): 2130 nM | inhibition at 10 µM (SR [9]): 99.7% | GI% values, range over cell lines (60 cancer cell lines): −7.17 to −86.03% | inhibition at 10 µM (60 cancer cell lines): -28.8% | GI50 (CCRF-CEM [10]): 1430 nM | GI50 (HCT-116 [12]): 1620 nM | GI50 (MOLT-4 [15]): 1900 nM | GI50 (SR [18]): 340 nM | GI50 (HCT-15 [21]): 1270 nM | CC50 (HCT-15 [21]; HCT-15, read-out: LC50): 5710 nM | GI50 (panel of 60 cell lines; read-out: Median GI50 (MG-MID)): 1620 nM | CC50 (panel of 60 cell lines): 8120 nM | GI50 (KM12 [22]): 1810 nM | CC50 (KM12 [22]; KM12, read-out: LC50): 6030 nM | selectivity index (SI) [23]: 13.0 | IC50 at 48 h [2]: 21100 ± 3100 nM | GI50 (K-562 [25]): 1090 nM | GI50 (SW-620 [26]): 430 nM | CC50 (SW-620 [26]; SW-620, read-out: LC50): 4980 nM

From publication PMC9057764 (RSC Advances, 2020)
